{"source": "paper PMC3445775", "about": "(Hepatology (Baltimore, Md.), 2012)", "key": {"[1]": {"target": "T1, human FATP5 (Homo sapiens, UniProt Q9Y2P5)", "T1 sequence (Q9Y2P5 1-690)": "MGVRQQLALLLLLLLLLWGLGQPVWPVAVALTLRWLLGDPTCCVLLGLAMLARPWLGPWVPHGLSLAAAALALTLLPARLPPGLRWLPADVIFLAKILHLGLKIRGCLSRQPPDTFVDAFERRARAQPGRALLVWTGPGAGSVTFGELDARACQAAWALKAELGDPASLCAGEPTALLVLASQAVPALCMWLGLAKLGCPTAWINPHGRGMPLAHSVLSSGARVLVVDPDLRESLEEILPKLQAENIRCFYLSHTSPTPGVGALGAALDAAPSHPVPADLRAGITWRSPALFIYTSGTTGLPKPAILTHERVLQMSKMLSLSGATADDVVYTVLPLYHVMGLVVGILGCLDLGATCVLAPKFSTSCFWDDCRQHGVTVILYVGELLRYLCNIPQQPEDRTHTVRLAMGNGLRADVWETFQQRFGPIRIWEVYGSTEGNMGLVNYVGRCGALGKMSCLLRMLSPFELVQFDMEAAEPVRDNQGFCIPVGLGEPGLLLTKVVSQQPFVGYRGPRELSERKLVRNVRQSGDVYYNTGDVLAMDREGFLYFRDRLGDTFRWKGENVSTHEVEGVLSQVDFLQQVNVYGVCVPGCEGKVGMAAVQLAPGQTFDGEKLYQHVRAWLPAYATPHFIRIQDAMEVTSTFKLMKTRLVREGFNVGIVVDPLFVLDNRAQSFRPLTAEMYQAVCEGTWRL", "type": "cell-based", "method_in_brief": "(§1)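 HEK-293 cells stably expressing human FATP4, FATP2 or FATP5 were maintained in DMEM/10% FBS with 1 mg/ml G418. Cells were plated at 30,000–50,000/well overnight to 50–70% confluency. They were preincubated 30 min (5% CO2) with test compound, diluted from DMSO stock into HBSS with 20 mM HEPES, 4.5 g/L glucose and 0.1% fatty-acid-free BSA. Compound in quencher mix containing 2 μM C1-BODIPY-C12 was then added. Fluorescence (ex 488/em 515 nm, bottom read) was recorded every 2 min for 2 h, and uptake velocities were derived by linear regression.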"}, "[2]": {"target": "human FATP2 (Homo sapiens, UniProt O14975)", "type": "cell-based", "method_in_brief": "as §1"}, "[3]": {"target": "hsFATP4 (Homo sapiens, UniProt Q6P1M0)", "sequence (Q6P1M0 whole entry)": "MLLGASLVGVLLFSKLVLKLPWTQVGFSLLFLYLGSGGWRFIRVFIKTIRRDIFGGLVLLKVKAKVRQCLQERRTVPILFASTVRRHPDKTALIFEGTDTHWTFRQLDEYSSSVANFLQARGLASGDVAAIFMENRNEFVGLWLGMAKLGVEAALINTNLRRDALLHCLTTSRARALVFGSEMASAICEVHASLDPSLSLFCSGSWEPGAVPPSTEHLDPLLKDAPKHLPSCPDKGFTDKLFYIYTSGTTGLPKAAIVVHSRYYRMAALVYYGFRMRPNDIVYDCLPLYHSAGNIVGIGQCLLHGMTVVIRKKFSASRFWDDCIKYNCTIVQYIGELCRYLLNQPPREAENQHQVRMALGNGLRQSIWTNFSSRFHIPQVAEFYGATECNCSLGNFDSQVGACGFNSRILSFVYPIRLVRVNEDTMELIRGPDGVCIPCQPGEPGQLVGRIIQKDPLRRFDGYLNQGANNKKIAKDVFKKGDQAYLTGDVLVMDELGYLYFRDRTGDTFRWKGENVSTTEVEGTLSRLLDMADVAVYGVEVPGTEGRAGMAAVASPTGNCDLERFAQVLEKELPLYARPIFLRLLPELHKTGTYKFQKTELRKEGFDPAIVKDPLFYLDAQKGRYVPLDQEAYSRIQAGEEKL", "test": "Quencher-based LCFA uptake assay, FATP4 expressing 293 cells", "type": "cell-based", "settings": "result in words", "method_in_brief": "as §1"}, "[4]": {"tested_on": "FATP5 and FATP2", "test": "Inhibition reversibility assay", "type": "cell-based, human", "settings": "30 min treatment followed by brief washes with PBS"}, "[5]": {"tested_on": "293 cells", "test": "XTT toxicity assay, stable 293 cell lines", "type": "cell-based, human", "settings": "48 hours", "method_in_brief": "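Stable 293 cells in DMEM/FBS were incubated overnight in 5% CO2. The indicated test compound or DMSO control was added, and after a further 48 h viability was measured with an XTT kit per the manufacturer's instructions.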"}, "[6]": {"tested_on": "primary mouse hepatocytes from C57Bl/6 animals", "test": "Quencher based LCFA uptake assay, wild-type mouse primary hepatocytes", "type": "cell-based"}, "[7]": {"tested_on": "primary hepatocytes from FATP5-null animals", "test": "Quencher based LCFA uptake assay, FATP5-null mouse primary hepatocytes", "type": "cell-based", "settings": "FATP5 KO", "method_in_brief": "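Primary hepatocytes from FATP5-null mice were isolated by portal-vein perfusion and collagenase digestion. Viability was checked by trypan blue, and cells were plated on collagen (150,000 cells/well) in DMEM/FBS with insulin-transferrin-selenium overnight. Test compound from DMSO stock in HBSS (20 mM HEPES, 4.5 g/L glucose, 0.1% fatty-acid-free BSA) was applied for 30 min. It was replaced by the same compound in quencher mix with 2 μM C1-BODIPY-C12. Bottom-read fluorescence (ex 488/em 515 nm) was taken every 2 min for 2 h, and velocities were obtained by linear regression.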"}, "[8]": {"tested_on": "primary mouse hepatocytes", "test": "XTT viability of primary mouse hepatocytes", "type": "cell-based", "settings": "48 hour treatment"}, "[9]": {"tested_on": "Mouse primary hepatocytes", "test": "Uptake assay of radiolabeled compounds, primary hepatocytes", "type": "cell-based", "settings": "5 μM DCA"}, "[10]": {"tested_on": "hepatic LCFA uptake", "test": "Non-radioactive in vivo hepatic LCFA uptake assay", "parameters": "species or system mouse"}, "[11]": {"tested_on": "hepatic triglyceride accumulation", "test": "Chronic bile acid injection during high-fat diet", "type": "in vivo, mouse", "settings": "3.2 mg/kg s.c. daily", "method_in_brief": "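Individually housed mice on a high-fat diet (60% calories from fat) received daily s.c. injections of test compound, 3.2 mg/kg in 20 μl DMSO, above the right hip for 47 days. Controls received DMSO vehicle. Mice were fasted 4 h and euthanised with CO2, and injection sites were checked for precipitate. Liver lysates were assayed for protein (BCA) and TAG.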"}, "[12]": {"tested_on": "hepatic TAG content", "test": "7 week bile acid supplemented high-fat diet feeding", "type": "in vivo, mouse"}, "[13]": {"tested_on": "acute liver LCFA absorption", "test": "1 week DCA/high-fat food feeding pilot", "type": "in vivo, mouse"}, "[14]": {"tested_on": "intestinal fatty acid absorption", "test": "Non-radioactive intestinal in vivo LCFA absorption assay", "parameters": "species or system mouse", "settings": "gavage of olive oil/BODIPY-FFA with 0.05% DCA", "method_in_brief": "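Mice were gavaged with 200 μl of olive oil/20 μM BODIPY-FFA containing 0% or 0.05% bile acid. Blood was drawn at 0, 30, 60, 120 and 240 min after gavage, and serum fluorescence at 515 nm was read on a plate reader.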"}, "[15]": {"tested_on": "TGR5", "settings": "ref [33], [34]; cited from earlier work"}, "[16]": {"tested_on": "primary human hepatocytes", "test": "FACS-based LCFA uptake assay, primary human hepatocytes", "type": "cell-based", "settings": "10 or 100 μM, viable cells", "method_in_brief": "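Suspended primary human hepatocytes were pretreated with test compound at 10 or 100 μM in DMEM (37°C, 5% CO2, 30 min). C1-BODIPY-C12 bound to 0.1% BSA was then added to a final 2 μM for 30 min at 37°C. Uptake was stopped on ice, and cells were centrifuged at 4°C and resuspended in cold PBS. Propidium iodide was added, and mean BODIPY fluorescence of 5000 viable PI-negative cells was taken from histogram plots.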"}, "[17]": {"settings": "oral administration of UDCA; ref [41]; cited from earlier work"}, "[18]": {"tested_on": "NASH", "settings": "cited from earlier work"}, "[19]": {"settings": "0.5mg/g in high fat food, 7 weeks"}}, "note": "Entries after “also recorded” stand apart in the source; their conditions may differ.", "data": [{"smiles": "C[C@H](CCC(=O)O)[C@H]1CC[C@H]2[C@@H]3CC[C@@H]4C[C@H](O)CC[C@]4(C)[C@H]3C[C@H](O)[C@]12C", "note": "[DCA, deoxycholic acid]", "values": [{"measurement": "IC50", "setting": "[1]", "value": 190, "unit": "nM"}, {"measurement": "IC50", "setting": "[2]", "value": 5, "unit": "µM"}, {"measurement": "inhibition of FATP4 LCFA uptake", "setting": "[3]", "value": "neither DCA, UDCA, nor LCA inhibited; also recorded: No inhibition"}, {"measurement": "Reversible Inhibition", "setting": "[4]", "value": "reversible and Yes"}, {"measurement": "toxicity (XTT assay)", "setting": "[5]", "value": "did not display any cytotoxicity"}, {"measurement": "inhibition of LCFA uptake by primary mouse hepatocytes", "setting": "[6]", "value": "inhibited hepatocyte LCFA uptake significantly"}, {"measurement": "inhibition of LCFA uptake by FATP5-null primary hepatocytes", "setting": "[7]", "value": "abolished"}, {"measurement": "cytotoxicity to primary mouse hepatocytes (XTT)", "setting": "[8]", "value": "not associated with toxicity"}, {"measurement": "uptake of 2-deoxy-D-[3H]glucose/glucose mix", "setting": "[9]", "value": "without affecting uptake"}, {"measurement": "uptake of radiolabeled fatty acids", "setting": "[9]; 20 μM fatty acid", "value": "inhibit the uptake of a wide range of fatty acids"}, {"measurement": "effect on in vivo hepatic LCFA uptake in FATP5 KO", "setting": "[10]; FATP5 KO mice, 6.4mg/kg", "value": "abolished"}, {"measurement": "effect on in vivo hepatic LCFA uptake", "setting": "[10]; WT mice, acute injection", "value": "inhibitory effect was observed"}, {"measurement": "acute reduction of hepatic LCFA uptake", "setting": "[10]; in vivo, DCA injections", "value": 31, "unit": "%"}, {"measurement": "body weight", "setting": "[11]; 47 days", "value": "nor did it affect food consumption or body weight"}, {"measurement": "food consumption", "setting": "[11]; 47 days", "value": "nor did it affect food consumption or body weight"}, {"measurement": "respiration", "setting": "[11]; 47 days", "value": "neither triggered an increase in respiration"}, {"measurement": "reduction in the triglyceride content of the liver", "setting": "[11]; 47 days, WT", "value": 68, "unit": "%"}, {"measurement": "triglyceride content of the liver", "setting": "[11]; 47 days, WT, vehicle 6.6", "value": 2.1, "unit": "mg TAG/g protein"}, {"measurement": "liver TAG in FATP5-null animals", "setting": "[11]; FATP5-null", "value": "did not cause a further reduction in liver TAG"}, {"measurement": "body weight", "setting": "[12]; [19]", "value": "Neither DCA nor LCA feeding resulted in changes"}, {"measurement": "caloric output over a 36h period", "setting": "[12]; [19]", "value": "Neither DCA nor LCA feeding resulted in changes"}, {"measurement": "food intake", "setting": "[12]; [19]", "value": "Neither DCA nor LCA feeding resulted in changes"}, {"measurement": "respiratory rate", "setting": "[12]; [19]", "value": "Neither DCA nor LCA feeding resulted in changes"}, {"measurement": "lipid droplets in BODIPY-stained liver sections", "setting": "[12]; 0.05% DCA in high-fat diet", "value": "markedly reduced lipid droplets"}, {"measurement": "hepatotoxicity or fibrosis (ALT/AST assays, liver morphology)", "setting": "[12]; 0.05% DCA in high-fat diet, 49 days", "value": "did not lead to hepatotoxicity or fibrosis"}, {"measurement": "reduction in hepatic TAG content", "setting": "[12]; 0.05% in high-fat diet, 7 weeks", "value": "approximately 50%"}, {"measurement": "acute liver LCFA absorption", "setting": "[13]; DCA 0 to 0.2% in high-fat food", "value": "dose dependent reduction"}, {"measurement": "circulating liver enzymes (serum AST)", "setting": "[13]; DCA 0 to 0.2% in high-fat food", "value": "without causing a detectable increase"}, {"measurement": "circulating lipids in the form of TAG and cholesterol", "setting": "[13]; dietary DCA 0.03%-0.4%", "value": "unchanged"}, {"measurement": "intestinal fatty acid absorption (labeled fatty acid in the circulation)", "setting": "[14]", "value": "not suppressed; also recorded: no significant effect"}, {"measurement": "TGR5 activation", "setting": "[15]", "value": "activate TGR5 equally"}]}, {"smiles": "C[C@H](CCC(=O)O)[C@H]1CC[C@H]2[C@@H]3[C@@H](O)C[C@@H]4C[C@H](O)CC[C@]4(C)[C@H]3CC[C@]12C", "note": "[UDCA, ursodeoxycholic acid, reference compound]", "values": [{"measurement": "IC50", "setting": "[1]", "value": 5000, "unit": "nM"}, {"measurement": "inhibition of FATP4 LCFA uptake", "setting": "[3]", "value": "neither DCA, UDCA, nor LCA inhibited; also recorded: No inhibition"}, {"measurement": "Reversible Inhibition", "setting": "[4]", "value": "Yes"}, {"measurement": "inhibition of LCFA uptake by primary human hepatocytes", "setting": "[16]", "value": "inhibited LCFA uptake"}, {"measurement": "inhibition of LCFA uptake by primary mouse hepatocytes", "setting": "[6]", "value": "inhibited LCFA uptake"}, {"measurement": "inhibition of LCFA uptake by FATP5-null primary hepatocytes", "setting": "[7]", "value": "failed to inhibited LCFA uptake"}, {"measurement": "cytotoxicity to primary mouse hepatocytes (XTT)", "setting": "[8]", "value": "without any detectable cytotoxic effects"}, {"measurement": "circulating UDCA levels", "setting": "[17]", "value": "over 17 μM"}, {"measurement": "effect on hepatosteatosis and NASH versus placebo", "setting": "[18]; 13–15 mg/kg/day over 2 years, 166 patients, ref [43]", "value": "did not produce an effective result as compared to placebo"}, {"measurement": "overall histology", "setting": "[18]; 23–28 mg/kg/day for 18 months, 185 NASH patients, ref [44]", "value": "failed to improve the overall histology"}]}]}
